What was measured:
Format in all cases: functional
Settings in all cases: read-out: GI
K562 = test: Growth inhibition of human K562 cells at 10 uM incubated for 48 hrs by sulforhodamine B assay relative to control
In short: (§1)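 NCI-60 single-dose screen. Cells were grown in RPMI 1640 with 5% FBS and 2 mM L-glutamine and plated 24 h before drug addition. Compound was added at one concentration in DMSO-derived medium and incubated for 48 h at 37 °C in 5% CO2. Read-out was SRB protein stain at 515 nm. Result is percent growth versus the no-drug control and the time-zero cell count; values below 0 indicate lethality.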

MOLT-4 = test: Growth inhibition of human MOLT-4 cells at 10 uM incubated for 48 hrs by sulforhodamine B assay relative to control
In short: (§2)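 NCI one-dose screen. Cells grown in RPMI 1640 with 5% FBS and 2 mM L-glutamine, plated and incubated 24 h at 37 °C, 5% CO2. DMSO-dissolved drug added, then 48 h further incubation. Adherent cells fixed with cold TCA, suspension cells fixed after settling. Stained with 0.4% SRB, absorbance read at 515 nm. Reported as percent growth relative to no-drug control and time-zero cell number.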

SR = test: Growth inhibition of human SR cells at 10 uM incubated for 48 hrs by sulforhodamine B assay relative to control; in short: as §2
EKVX = test: Growth inhibition of human EKVX cells at 10 uM incubated for 48 hrs by sulforhodamine B assay relative to control; in short: as §1
HOP-62 = test: Growth inhibition of human HOP-62 cells at 10 uM incubated for 48 hrs by sulforhodamine B assay relative to control; in short: as §1
HOP-92 = test: Growth inhibition of human HOP-92 cells at 10 uM incubated for 48 hrs by sulforhodamine B assay relative to control; in short: as §1
NCI-H226 = test: Growth inhibition of human NCI-H226 cells at 10 uM incubated for 48 hrs by sulforhodamine B assay relative to control; in short: as §2
NCI-H23 = test: Growth inhibition of human NCI-H23 cells at 10 uM incubated for 48 hrs by sulforhodamine B assay relative to control; in short: as §2
NCI-H322M = test: Growth inhibition of human NCI-H322M cells at 10 uM incubated for 48 hrs by sulforhodamine B assay relative to control; in short: as §2
NCI-H460 = test: Growth inhibition of human NCI-H460 cells at 10 uM incubated for 48 hrs by sulforhodamine B assay relative to control; in short: as §2
NCI-H522 = test: Growth inhibition of human NCI-H522 cells at 10 uM incubated for 48 hrs by sulforhodamine B assay relative to control; in short: as §2
COLO 205 = test: Growth inhibition of human COLO 205 cells at 10 uM incubated for 48 hrs by sulforhodamine B assay relative to control; in short: as §1
KM12 = test: Growth inhibition of human KM12 cells at 10 uM incubated for 48 hrs by sulforhodamine B assay relative to control; in short: as §1
SW-620 = test: Growth inhibition of human SW-620 cells at 10 uM incubated for 48 hrs by sulforhodamine B assay relative to control
In short: (§3)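 NCI one-dose screen across a 59-line panel. Cells were grown in RPMI 1640 with 5% FBS and 2 mM L-glutamine, plated and pre-incubated 24 h, then exposed to drug for 48 h at 37 °C, 5% CO2. Adherent cells were fixed with cold TCA (10% final), stained with 0.4% SRB in 1% acetic acid and read at 515 nm. Result is percent growth relative to no-drug control and time-zero cell count.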

SF-539 = test: Growth inhibition of human SF-539 cells at 10 uM incubated for 48 hrs by sulforhodamine B assay relative to control; in short: as §2
SNB-19 = test: Growth inhibition of human SNB-19 cells at 10 uM incubated for 48 hrs by sulforhodamine B assay relative to control; in short: as §2
LOX IMVI = test: Growth inhibition of human LOX IMVI cells at 10 uM incubated for 48 hrs by sulforhodamine B assay relative to control; in short: as §1
Malme-3M = test: Growth inhibition of human Malme-3M cells at 10 uM incubated for 48 hrs by sulforhodamine B assay relative to control; in short: as §2
SK-MEL-2 = test: Growth inhibition of human SK-MEL-2 cells at 10 uM incubated for 48 hrs by sulforhodamine B assay relative to control; in short: as §2
SK-MEL-28 = test: Growth inhibition of human SK-MEL-28 cells at 10 uM incubated for 48 hrs by sulforhodamine B assay relative to control; in short: as §2
SK-MEL-5 = test: Growth inhibition of human SK-MEL-5 cells at 10 uM incubated for 48 hrs by sulforhodamine B assay relative to control; in short: as §2
UACC-257 = test: Growth inhibition of human UACC-257 cells at 10 uM incubated for 48 hrs by sulforhodamine B assay relative to control; in short: as §3
UACC-62 = test: Growth inhibition of human UACC-62 cells at 10 uM incubated for 48 hrs by sulforhodamine B assay relative to control; in short: as §3
IGROV-1 = test: Growth inhibition of human IGROV-1 cells at 10 uM incubated for 48 hrs by sulforhodamine B assay relative to control; in short: as §1
OVCAR-3 = test: Growth inhibition of human OVCAR-3 cells at 10 uM incubated for 48 hrs by sulforhodamine B assay relative to control; in short: as §2
OVCAR-4 = test: Growth inhibition of human OVCAR-4 cells at 10 uM incubated for 48 hrs by sulforhodamine B assay relative to control; in short: as §2
OVCAR-8 = test: Growth inhibition of human OVCAR-8 cells at 10 uM incubated for 48 hrs by sulforhodamine B assay relative to control; in short: as §2
NCI/ADR-RES = test: Growth inhibition of human NCI/ADR-RES cells at 10 uM incubated for 48 hrs by sulforhodamine B assay relative to control; in short: as §2
A498 = test: Growth inhibition of human A498 cells at 10 uM incubated for 48 hrs by sulforhodamine B assay relative to control; in short: as §3
RXF 393 = test: Growth inhibition of human RXF 393 cells at 10 uM incubated for 48 hrs by sulforhodamine B assay relative to control; in short: as §2
SN12C = test: Growth inhibition of human SN12C cells at 10 uM incubated for 48 hrs by sulforhodamine B assay relative to control; in short: as §2
TK-10 = test: Growth inhibition of human TK-10 cells at 10 uM incubated for 48 hrs by sulforhodamine B assay relative to control; in short: as §3
PC-3 = test: Growth inhibition of human PC-3 cells at 10 uM incubated for 48 hrs by sulforhodamine B assay relative to control; in short: as §2
Hs-578T = test: Growth inhibition of human HS-578T cells at 10 uM incubated for 48 hrs by sulforhodamine B assay relative to control; in short: as §1
BT-549 = test: Growth inhibition of human BT-549 cells at 10 uM incubated for 48 hrs by sulforhodamine B assay relative to control; in short: as §1
T47D = test: Growth inhibition of human T47D cells at 10 uM incubated for 48 hrs by sulforhodamine B assay relative to control; in short: as §3
MDA-MB-468 = test: Growth inhibition of human MDA-MB-468 cells at 10 uM incubated for 48 hrs by sulforhodamine B assay relative to control; in short: as §1

Row | Compound | inhibition of growth at 10 µM (K562) [%] | inhibition of growth at 10 µM (MOLT-4) [%] | inhibition of growth at 10 µM (SR) [%] | inhibition of growth at 10 µM (EKVX) [%] | inhibition of growth at 10 µM (HOP-62) [%] | inhibition of growth at 10 µM (HOP-92) [%] | inhibition of growth at 10 µM (NCI-H226) [%] | inhibition of growth at 10 µM (NCI-H23) [%] | inhibition of growth at 10 µM (NCI-H322M) [%] | inhibition of growth at 10 µM (NCI-H460) [%] | inhibition of growth at 10 µM (NCI-H522) [%] | inhibition of growth at 10 µM (COLO 205) [%] | inhibition of growth at 10 µM (KM12) [%] | inhibition of growth at 10 µM (SW-620) [%] | inhibition of growth at 10 µM (SF-539) [%] | inhibition of growth at 10 µM (SNB-19) [%] | inhibition of growth at 10 µM (LOX IMVI) [%] | inhibition of growth at 10 µM (Malme-3M) [%] | inhibition of growth at 10 µM (SK-MEL-2) [%] | inhibition of growth at 10 µM (SK-MEL-28) [%] | further results
1 | COc1cc2nc(-c3ccc(Cl)cc3)cc(OCCCN3CCCC3)c2cc1OC | 62 | 62 | 62 | 62 | 62 | 62 | 62 | 62 | 62 | 62 | 62 | 62 | 62 | 62 | 62 | 62 | 62 | 62 | 62 | 62 | inhibition of growth at 10 µM (SK-MEL-5): 62%; inhibition of growth at 10 µM (UACC-257): 62%; inhibition of growth at 10 µM (UACC-62): 62%; inhibition of growth at 10 µM (IGROV-1): 62%; inhibition of growth at 10 µM (OVCAR-3): 62%; inhibition of growth at 10 µM (OVCAR-4): 62%; inhibition of growth at 10 µM (OVCAR-8): 62%; inhibition of growth at 10 µM (NCI/ADR-RES): 62%; inhibition of growth at 10 µM (A498): 62%; inhibition of growth at 10 µM (RXF 393): 62%; inhibition of growth at 10 µM (SN12C): 62%; inhibition of growth at 10 µM (TK-10): 62%; inhibition of growth at 10 µM (PC-3): 62%; inhibition of growth at 10 µM (Hs-578T): 62%; inhibition of growth at 10 µM (BT-549): 62%; inhibition of growth at 10 µM (T47D): 62%; inhibition of growth at 10 µM (MDA-MB-468): 62%
2 | COc1cc2nc(-c3ccc(Cl)cc3)cc(OCCCN3CCC(O)CC3)c2cc1OC | 62 | 62 | 62 | 62 | 62 | 62 | 62 | 62 | 62 | 62 | 62 | 62 | 62 | 62 | 62 | 62 | 62 | 62 | 62 | 62 | inhibition of growth at 10 µM (SK-MEL-5): 62%; inhibition of growth at 10 µM (UACC-257): 62%; inhibition of growth at 10 µM (UACC-62): 62%; inhibition of growth at 10 µM (IGROV-1): 62%; inhibition of growth at 10 µM (OVCAR-3): 62%; inhibition of growth at 10 µM (OVCAR-4): 62%; inhibition of growth at 10 µM (OVCAR-8): 62%; inhibition of growth at 10 µM (NCI/ADR-RES): 62%; inhibition of growth at 10 µM (A498): 62%; inhibition of growth at 10 µM (RXF 393): 62%; inhibition of growth at 10 µM (SN12C): 62%; inhibition of growth at 10 µM (TK-10): 62%; inhibition of growth at 10 µM (PC-3): 62%; inhibition of growth at 10 µM (Hs-578T): 62%; inhibition of growth at 10 µM (BT-549): 62%; inhibition of growth at 10 µM (T47D): 62%; inhibition of growth at 10 µM (MDA-MB-468): 62%
3 | COc1cc2nc(-c3ccsc3)cc(OCCCN3CCC(O)CC3)c2cc1OC | 32 | 32 | 32 | 32 | 32 | 32 | 32 | 32 | 32 | 32 | 32 | 32 | 32 | 32 | 32 | 32 | 32 | 32 | 32 | 32 | inhibition of growth at 10 µM (SK-MEL-5): 32%; inhibition of growth at 10 µM (UACC-257): 32%; inhibition of growth at 10 µM (UACC-62): 32%; inhibition of growth at 10 µM (IGROV-1): 32%; inhibition of growth at 10 µM (OVCAR-3): 32%; inhibition of growth at 10 µM (OVCAR-4): 32%; inhibition of growth at 10 µM (OVCAR-8): 32%; inhibition of growth at 10 µM (NCI/ADR-RES): 32%; inhibition of growth at 10 µM (A498): 32%; inhibition of growth at 10 µM (RXF 393): 32%; inhibition of growth at 10 µM (SN12C): 32%; inhibition of growth at 10 µM (TK-10): 32%; inhibition of growth at 10 µM (PC-3): 32%; inhibition of growth at 10 µM (Hs-578T): 32%; inhibition of growth at 10 µM (BT-549): 32%; inhibition of growth at 10 µM (T47D): 32%; inhibition of growth at 10 µM (MDA-MB-468): 32%

From ChEMBL document CHEMBL4732237, “Discovery of 4-alkoxy-2-aryl-6,7-dimethoxyquinolines as a new class of topoisomerase I inhibitors endowed with potent in vitro anticancer activity” (2021)
